Results on 15 molecules are retold here after ChEMBL document CHEMBL3826898, “Oxa-Pictet-Spengler reaction as key step in the synthesis of novel σ receptor ligands with 2-benzopyran structure” (Bioorg Med Chem, 2016).

For test [1], the species on record is Mus musculus. Briefly: Analgesic activity in mouse by acetic acid writhing test. In kind it is functional.
The target of test [2] is Sigma non-opioid intracellular receptor 1 (Cavia porcellus, UniProt Q60492). Briefly: Displacement of [3H]-(+)-pentazocine from sigma 1 receptor in guinea pig brain membranes after 2 hrs by scintillation counting. In kind it is cell membranes, Membrane. In general terms: In a radioligand displacement assay an active substance lowers the binding of a labelled ligand.
The nature of test [3]: Displacement of [3H]di-o-tolylgluanidine from sigma 2 receptor in rat liver membranes at 1 uM after 2 hrs by scintillation counting. Particulars: Membrane.
The nature of test [4]: Selectivity ratio of Ki for sigma 2 receptor in rat liver membranes to Ki for sigma 1 receptor in guinea pig brain membranes. In kind it is cell membranes.
Test [5] in a line: Displacement of [3H]di-o-tolylgluanidine from sigma 2 receptor in rat liver membranes after 2 hrs by scintillation counting. It is filed as cell membranes, Membrane. In short, it runs like this: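 Rat liver membranes (sucrose homogenate; pellet held 30 min at room temperature in 50 mM TRIS pH 8.0; 100 µg protein) incubated with 3 nM [3H]DTG and test compound at 10^-10 to 10^-5 M, at room temperature for 120 min. […] Nonspecific binding with 10 µM DTG. Filtration, then scintillation counting. Duplicates. Ki by Cheng-Prusoff from IC50, mean ± SEM, n = 3.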

Test [6] has as its target Sigma non-opioid intracellular receptor 1 (Cavia porcellus) (UniProt Q60492). The test can be described thus: Displacement of [3H]-(+)-pentazocine from sigma 1 receptor in guinea pig brain membranes at 1 uM after 2 hrs by scintillation counting. It is filed as cell membranes. Conditions: Membrane. Put shortly:
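Guinea pig brain membranes (about 100 µg protein) incubated with 2 nM [3H]-(+)-pentazocine and 1 µM test compound in 50 mM TRIS pH 7.4 at 37 °C for 120 min. Filtered, then counted by scintillation. […] Result given as % inhibition of radioligand binding.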

Sigma non-opioid intracellular receptor 1, sequence (Q60492 whole entry): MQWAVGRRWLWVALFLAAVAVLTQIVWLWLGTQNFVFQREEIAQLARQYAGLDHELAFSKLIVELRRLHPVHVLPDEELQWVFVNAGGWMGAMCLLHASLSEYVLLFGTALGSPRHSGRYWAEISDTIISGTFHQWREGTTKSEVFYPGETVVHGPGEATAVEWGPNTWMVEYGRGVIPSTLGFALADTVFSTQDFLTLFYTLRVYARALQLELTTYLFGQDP
Sigma non-opioid intracellular receptor 1 (Cavia porcellus), sequence (Q60492 whole entry): as above

A word on the ED50: it is the midpoint of the dose-response relation. Higher therefore signals a need for a large dose. Molecule `CN1CCC2Cc3ccccc3C(C1)O2` (stereo not drawn) showed an ED50 in test [1] of 20 mg/kg.

A word on the Ki: it is a measure of affinity in units of concentration, obtained from inhibition or displacement. High values mean lower affinity, low ones higher affinity. One may read the inhibition as the drop in the measured response relative to a control, in per cent. The low end stands for little suppression, the high end for strong suppression. In turn, `OCCC1Cc2ccccc2C2(CCN(Cc3ccccc3)CC2)O1` (racemic) came in with a Ki in test [2] of 20 nM. The same molecule gave an inhibition in test [3] of 0%.

Turning to `COC(=O)C[C@@H]1Cc2ccccc2[C@H](CCN2CCCC2)O1` (racemic), the Ki in test [2] was more than 1000 nM. Also, the inhibition in test [3] was found to be 0%.

On to `OCC[C@@H]1Cc2ccccc2[C@H](CCN2CCC(c3ccccc3)CC2)O1` (racemic), for which the Ratio Ki in test [4] was 0.4. Also, the values for the Ki in test [2] and in test [5] were 52 nM and 20 nM, respectively.

Take `COC(=O)CC1Cc2ccccc2C2(CCN(CCCc3ccccc3)CC2)O1` (racemic): the Ratio Ki in test [4] was found to be 15. The Ki in test [2] turned out to be 39 nM; in test [5], 610 nM.

As for `COC(=O)C[C@@H]1Cc2ccccc2[C@H](CCN2CCCCC2)O1` (racemic), affinity in test [2] was put at a Ki of 519 nM.

Take `COC(=O)C[C@@H]1Cc2ccccc2[C@H](CN2CCC(c3ccccc3)CC2)O1` (racemic): in test [4], the Ratio Ki turned out to be 1.2. In addition, the Ki stood at 673 nM in test [2] and 785 nM in test [5].

For `CCCCCCCCN1CCC2(CC1)OC(CCO)Cc1ccccc12` (racemic), the Ratio Ki in test [4] amounted to 9. For the same molecule, the inhibition constant (Ki) in test [2] worked out at 26 nM; in test [5], 234 nM.

Molecule `CCCCN1CCC2(CC1)OC(CCO)Cc1ccccc12` (racemic) gave a Ki in test [2] of 60 nM. Also, the inhibition in test [3] stood at 13%.

In test [2], `COC(=O)C[C@@H]1Cc2ccccc2[C@H](CN2CCCCC2)O1` (racemic) gave a Ki of 510 nM. Also, in test [3], the inhibition turned out to be 7%.

Take `OCCC1Cc2ccccc2C2(CCN(CCCc3ccccc3)CC2)O1` (racemic): the Ratio Ki in test [4] was determined as 30. In addition, the Ki in test [2] worked out at 20 nM; in test [5], 617 nM.

With `COC(=O)C[C@@H]1Cc2ccccc2[C@H](CCN2CCC(c3ccccc3)CC2)O1` (racemic), the Ratio Ki in test [4] was determined as 2.8. The Ki in test [2] is 38 nM; in test [5], 107 nM.

As to `CCN1CCC2(CC1)OC(CCO)Cc1ccccc12` (racemic), the inhibition in test [6] and in test [3] was 0% in each case.

As for `OCC[C@@H]1Cc2ccccc2[C@H](CCN2CCCCC2)O1` (racemic), the inhibition was found to be 4% in test [6] and 14% in test [3].

In turn, `Cc1ccccc1NC(=N)Nc1ccccc1C` [DITOLYLGUANIDINE] returned a Ki in test [5] of 20.2 nM.
